Results on 5 compounds are retold here after PMC4344132 (Cell, 2014).

No end group written: not given here.

By Kd is commonly meant the free concentration of one partner at which half of the binding sites on the other are occupied at equilibrium, for simple one-to-one binding.

The target of one assay is T1, AF9 YEATS domain (Homo sapiens, UniProt P42568).
T1 sequence (P42568 1-138 limits assumed): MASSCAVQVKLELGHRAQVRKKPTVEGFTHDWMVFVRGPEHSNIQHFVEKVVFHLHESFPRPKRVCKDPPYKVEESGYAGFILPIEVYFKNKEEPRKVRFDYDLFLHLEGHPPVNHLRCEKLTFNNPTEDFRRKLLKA
Nature of the assay: Isothermal titration calorimetry. It counts as binding. The settings on record: ITC; different frames of the H3K9ac peptides; Figure 4A. (In general: ITC needs no label: the signal is the heat of the interaction.)

Assay [1] deals with human AF9 YEATS (1–138) (human) (UniProt P42568). Nature of the assay: ITC.
The test system of assay [2] is AF9 occupancy on MYC in HeLa cells. Nature of the assay: AF9 occupancy on MYC in HeLa cells treated with GCN5/PCAF inhibitor. It counts as cell-based. The note with it: Figure S5C. An outline of the steps:
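HeLa cells (endogenous AF9 has no ChIP-grade antibody, so a line stably expressing Flag-AF9 was used) were treated with the GCN5/PCAF inhibitor. Cells were crosslinked with 1% formaldehyde for 10 min, then quenched with 125 mM glycine. Nuclei were sonicated and immunoprecipitated with 2–4 µg antibody overnight at 4°C, collected with Staph A cells, washed and reverse-crosslinked. MYC DNA was quantified by SYBR Green qPCR. Differences were tested by two-way unpaired Student's t-test.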

Assay [3] concerns histone H3 acetylation in HeLa cells. Nature of the assay: Histone H3 acetylation level in HeLa cells treated with GCN5/PCAF inhibitor. The class given is cell-based. The settings on record: Figure S5C.

As to “H3_7–11K9ac: H3K9ac peptide frame 7–11 (ARK(Ac)ST)”, the “binding (in words)” value in the assay with AF9 YEATS domain was “no binding”.
In assay [1], H3K18ac peptide (ITC) gave a Kd of 11 µM.
“H3K9ac peptide with H3R8 substituted with alanine” registered a fold binding reduction against the H3K9ac peptide in assay [1] of 200 fold.
`Clc1ccc(-c2csc(NN=C3CCCC3)n2)cc1` [CPTH2]: the “AF9 occupancy on MYC” value in assay [2] is listed as “reduced”. Besides, the “histone H3 acetylation levels” value in assay [3] is given as “reduced”.
In assay [1], H3K27ac peptide (ITC) returned a Kd of 7 µM.
